Screens (PubChem)
RBBP9 inh – blocks human serine hydrolase RBBP9; AID 1515; inhibition, % at 7.94 µM; recombinant RBBP9, FP-Rh probe fluorescence polarization; 0.2% of 220,000 active;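 active = inhibition above the campaign mean of all tested compounds plus 3 SD, cut at about 14% in these data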
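Measured by: FP readout at 525/598 nm; material: recombinant human RBBP9; also added: Serine-hydrolase probe FP-Rh, 375 nM pre-mixing; medium: Tris buffer pH 8.0, NaCl, Pluronic; replication: one well per compound; doses: one concentration, 7.94 µM nominal, 0.794% DMSO; timing: preincubation 30 min plus labeling 45 min at 25 °C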
LYPLA1 counter – counter-screen for PME1 inhibitors: inhibitors of human LYPLA1; recombinant LYPLA1, FP-Rh probe fluorescence polarization; inhibition, % at 5.9 µM; 0.16% of 320,000 active; AID 2174;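 active = inhibition above the mean of all tested compounds plus 3 SD, set per campaign, cut at about 14% in these data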;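 also: inhibitors block serine hydrolase probe labeling of LYPLA1 so polarization falls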
LYPLA2 counter – counter-screen for PME1 inhibitors: inhibitors of human LYPLA2; O95372; recombinant LYPLA2, FP-Rh probe fluorescence polarization; inhibition, % at 5.9 µM; 0.38% of 320,000 active;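 active = inhibition above the screen-wide mean plus 3 SD, limit set per campaign, cut at about 26% in these data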
Fam108B inh – blocks mouse Fam108B hydrolase in RBBP9 counter-screen | recombinant Fam108B, FP-Rh probe fluorescence polarization | inhibition, % at 9.51 µM | 0.33% of 300,000 active;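 active = inhibition above the screen mean inhibition plus 3 SD, computed separately per campaign, cut at about 18% in these data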;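 also: inhibitors lower polarization as less probe binds the enzyme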
PME-1 primary – blocks human protein phosphatase methylesterase 1; Q9Y570; recombinant PME-1, FP-Rh probe fluorescence polarization; inhibition, % at 5.9 µM; 0.53% of 320,000 active;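 active = inhibition above the campaign mean of all compounds plus 3 SD, cut at about 26% in these data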;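 also: competitive labeling of PME-1 active site by serine hydrolase directed probe; inhibitors block probe labeling so polarization falls and inhibition rises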
PAD4 inh – PAD4 (human) enzyme inhibition. Q9UM07. recombinant PAD4, RCA probe fluorescence polarization. inhibition, % at 6.36 µM. 0.41% of 330,000 active;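 active = percent inhibition above a cutoff equal to the mean of all tested compounds plus 3 SD, cut at about 15% in these data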
Target sequence (Q9UM07 whole entry, looked up): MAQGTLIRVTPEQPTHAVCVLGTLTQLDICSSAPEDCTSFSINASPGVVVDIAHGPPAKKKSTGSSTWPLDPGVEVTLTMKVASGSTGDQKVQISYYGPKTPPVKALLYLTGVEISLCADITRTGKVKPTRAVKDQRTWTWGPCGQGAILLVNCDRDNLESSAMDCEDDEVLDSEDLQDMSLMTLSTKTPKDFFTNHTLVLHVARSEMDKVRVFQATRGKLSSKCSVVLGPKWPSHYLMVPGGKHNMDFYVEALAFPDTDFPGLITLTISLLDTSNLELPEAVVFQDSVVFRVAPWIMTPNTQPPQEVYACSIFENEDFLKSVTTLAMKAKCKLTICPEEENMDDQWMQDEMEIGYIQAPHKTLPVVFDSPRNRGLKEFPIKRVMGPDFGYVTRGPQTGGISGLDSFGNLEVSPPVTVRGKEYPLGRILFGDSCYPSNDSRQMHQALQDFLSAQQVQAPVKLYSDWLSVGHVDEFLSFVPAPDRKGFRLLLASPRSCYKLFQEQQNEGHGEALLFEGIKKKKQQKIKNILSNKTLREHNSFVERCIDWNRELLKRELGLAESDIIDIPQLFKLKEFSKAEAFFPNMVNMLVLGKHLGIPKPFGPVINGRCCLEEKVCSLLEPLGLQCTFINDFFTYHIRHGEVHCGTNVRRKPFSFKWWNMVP
LYPLA2 conf – LYPLA2 (human) inhibition, confirmation counter-screen; shares compounds with LYPLA2 counter; recombinant LYPLA2, FP-Rh probe fluorescence polarization; inhibition, % at 5.9 µM; 72% of 1,100 active; AID 2232;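 active = mean inhibition across replicates above the hit cutoff set in the primary screen, cut at about 26% in these data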;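 also: blocked labeling of the enzyme by serine hydrolase FP-Rh probe lowers polarization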
LYPLA2 ABPP – LYPLA2 (human) inhibition, late stage results | inhibition, % at 20 µM | 30% of 150 active | rhLYPLA2 in mouse brain proteome, gel ABPP FP-Rh | shares compounds with LYPLA2 counter;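 active = inhibition of LYPLA2 enzyme probe labeling above about 50%, limit read from the data; inactive = inhibition below that limit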;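 also: loss of FP-Rh probe labeling of the LYPLA2 gel band measured as band density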
Large screens that a line does not name were inactive (follow-up assays come after a bar, where shown). A selection: hits, their analogues and other compounds. The true share with any hit is near 1.3%.

COc1cc(/C=C2/SC(=O)N(CC(=O)N3CCCC3)C2=O)ccc1Oc1ccc([N+](=O)[O-])cn1	none (no result: RBBP9 inh)
CCCn1c(C)cc(C(=O)COc2ccc(C)nc2[N+](=O)[O-])c1C	LYPLA2 counter 30 | LYPLA2 conf inactive
O=C(NCc1ccccc1Cl)C1CCC(=O)N(CCCN2CCCC2=O)C1 (configuration not stated)	none (no result: RBBP9 inh)
Cc1ccc(/C=N/N=C2/NC(=O)C(CC(=O)N3CCOCC3)S2)cc1 (configuration not stated)	none
COc1ccc2c(c1)O[C@H](c1ccc3c(c1)OCO3)[C@@H](O)C2=O	LYPLA2 counter 64.2 | LYPLA2 conf 57.8 | LYPLA2 ABPP inactive
O=C(O)c1cccc(NC(=S)NC(=O)c2cccc(OCc3ccccc3)c2)c1	LYPLA2 counter 31.2 (no result: RBBP9 inh) | LYPLA2 conf 29.2
COc1ccc(CN2CCCC(C(=O)Nc3cccc(-n4cccn4)c3)C2)c(F)c1 (configuration not stated)	none (no result: RBBP9 inh)
Cn1c(C(=O)N2CCN(c3cccc(C(F)(F)F)c3)CC2)cc2sccc21	LYPLA2 counter 26.9 | LYPLA2 conf inactive
NNC(=O)c1oc2nc(-c3ccccc3)cc(-c3ccccc3)c2c1N	LYPLA2 counter 32.2 (no result: RBBP9 inh) | LYPLA2 conf inactive
COc1ccc(/C=C2\SC(=O)N(CC(=O)Nc3ccc(F)cc3)C2=O)cc1O	LYPLA2 counter 48.6 (no result: RBBP9 inh) | LYPLA2 conf 53.6 | LYPLA2 ABPP 50.0
COc1ccc(C2CC(c3ccccc3)=NN2C(=O)COC(=O)/C=C/c2ccc(O)c(OC)c2)cc1 (configuration not stated)	none
CCN(C(=O)COC(=O)CCn1c(C)csc1=O)c1c(N)n(Cc2ccccc2)c(=O)[nH]c1=O	none (no result: RBBP9 inh, Fam108B inh)
CCOc1ccc(NC(=O)C2CCCN(C)C2)cc1 (configuration not stated)	none
CC(=O)c1ccc(N2CCN(C(=O)Nc3ccc(C(C)C)cc3)CC2)cc1	LYPLA2 counter 47.8 | LYPLA2 conf 41.7
COC(=O)c1ccccc1NC(=O)c1ccccc1OC	none
O=C(O)C1Nc2c(C(=O)N3CCOCC3)cccc2C2C=CCC12 (configuration not stated)	none
CCC(=O)C1CCCN(C(=O)c2ccc3nc(-c4cccc(OC)c4)oc3c2)C1 (configuration not stated)	LYPLA2 counter 29.0 (no result: RBBP9 inh) | LYPLA2 conf 39.9
COc1ccc(OCC(=O)N2CCN(S(=O)(=O)c3ccc(Cl)cc3)CC2)cc1	none
CC(=O)c1sc(-c2ccc(F)cc2)cc1NS(=O)(=O)c1ccccc1	none
Cc1cccc(N2C(=O)CC(N3CCN(c4cccc(C(F)(F)F)c4)CC3)C2=O)c1 (configuration not stated)	LYPLA2 counter 45.6 | LYPLA2 conf 39.7
COC(=O)c1c(NC(=O)CN2CCN(c3ncccn3)CC2)sc(C(N)=O)c1C	LYPLA2 counter 30.6 (no result: RBBP9 inh) | LYPLA2 conf inactive
COc1cccc(/C=C2\Sc3ccc(C(=O)NCc4cccnc4)cc3N(C)C2=O)c1	none
Cc1ccc(C(=O)O)cc1NC(=S)NC(=O)c1ccc(COc2ccccc2)cc1	LYPLA2 counter 46.3 (no result: RBBP9 inh) | LYPLA2 conf 51.4 | LYPLA2 ABPP inactive
N#C/C(=C\c1cccs1)c1nc2ccccc2[nH]1	none
NC(=O)c1ccccc1N1CCCCC1	none
CCCOc1ccc(-c2c(=O)n(OCC(=O)OCC)c3ccccc3[n+]2[O-])cc1	LYPLA2 counter 27.4 (no result: RBBP9 inh) | LYPLA2 conf 71.8
COc1cccc(NC(=O)CCC2CCN(C(=O)c3ccc(C(C)=O)s3)CC2)c1	LYPLA2 counter 27 (no result: RBBP9 inh) | LYPLA2 conf 32
COc1ccc(/C=C2\SC(=O)N(CC(=O)Nc3cccnc3)C2=O)cc1OC	LYPLA2 counter 35.4 | LYPLA2 conf 26.2
O=C(NCc1ccco1)c1ccc2[nH]c(=O)c(=O)[nH]c2c1	LYPLA2 counter 27.9 (no result: RBBP9 inh) | LYPLA2 conf inactive
CCOC(=O)c1c(NC(=O)CN2CCOCC2)sc(C(=O)NC)c1C	none
COc1ccc(C2NS(=O)(=O)N=C2N)cc1 (configuration not stated)	LYPLA2 counter 32.1 | LYPLA2 conf inactive
Cc1nn(CC(=O)N(C)C2CCS(=O)(=O)C2)c(C)c1S(=O)(=O)N(C)C (configuration not stated)	none (no result: RBBP9 inh, Fam108B inh)
CCN(CC(=O)Nc1c(F)cccc1F)C(=O)CCC(=O)c1ccc(C)cc1	none (no result: RBBP9 inh)
CC(=O)c1ccc(S(=O)(=O)N2CCC(NC(=O)Nc3cccc(F)c3)CC2)cc1	LYPLA2 counter 37 | LYPLA2 conf 47
Cc1noc(C)c1CSCC(=O)N1CCN(c2ccc([N+](=O)[O-])cc2)CC1	LYPLA2 counter 28.2 | LYPLA2 conf inactive
CN(C(=O)Cn1nc(C(=O)O)c2ccccc2c1=O)c1ccccc1	none (no result: RBBP9 inh)
Cc1cc(=O)oc2c(C)c(OCC(=O)N3CCN(c4cccc(Cl)c4)CC3)ccc12	LYPLA2 counter 30 (no result: RBBP9 inh) | LYPLA2 conf 34
CN(CC(=O)Nc1ccc(F)cc1)S(=O)(=O)c1ccc2c(c1)c(=O)n(C)c(=O)n2C	none (no result: RBBP9 inh)
CC(C)(C)c1ccc(OC(=O)c2ccc(-n3cncn3)nc2)cc1	none
COc1ccc2c(Cn3cnc4cc([N+](=O)[O-])ccc4c3=O)cc(=O)oc2c1	LYPLA2 counter 31 | LYPLA2 conf inactive
COCCNc1c([N+](=O)[O-])c(=O)n(-c2ccccc2)c2ccccc12	none
C=CCOc1ccc(C2/C(=C(/O)c3ccc(OC)cc3)C(=O)C(=O)N2CCN2CCNCC2)cc1 (configuration not stated)	none (no result: RBBP9 inh)
O=C(OCC(=O)c1c[nH]c2ccccc12)c1ccc([N+](=O)[O-])s1	none
CCOC(=O)C1CCCN(C(=O)c2ccc3nc(-c4cccc(OC)c4)oc3c2)C1 (configuration not stated)	LYPLA2 counter 55.8 (no result: RBBP9 inh) | LYPLA2 conf 57.1
CC(=O)c1ccc(N2CCN(c3ccc(C(N)=O)cc3[N+](=O)[O-])CC2)cc1	none
CN(Cc1nc(-c2cccnc2)no1)S(=O)(=O)c1ccc(Br)cc1	LYPLA2 counter 40.7 | LYPLA2 conf 30.8
O=C(c1ccc(F)cc1)C1CCN(CCn2c(=S)[nH]c3ccccc3c2=O)CC1	LYPLA2 counter 26.5 | LYPLA2 conf 28.5
O=C1NC(Cc2ccccc2)c2nc3ccc(Cl)cc3c(=O)n2-c2ccc(Cl)cc21 (configuration not stated)	LYPLA2 counter 26 (no result: RBBP9 inh, Fam108B inh) | LYPLA2 conf inactive
Cc1ccc([N+](=O)[O-])cc1NC(=S)NC(=O)C(C)(C)C	none
COc1ccc(N2CCN(C(=O)CSc3nc4[nH]ncc4c(=O)n3-c3ccc(Br)cc3)CC2)cc1	LYPLA2 counter 46.9 | LYPLA2 conf 42.2
